# Test results as given in ChEMBL document CHEMBL1148736, “N-Acylthiadiazolines, a new class of liver X receptor agonists with selectivity for LXRbeta” (J Med Chem, 2007).
# Active and inactive are the calls of the source. The rule behind the calls is not given here.
# Columns and labels:
# [1] = molecular target: T1, Oxysterols receptor LXR-alpha (Homo sapiens) (UniProt Q13133); assay: Displacement of [3H]T-0901317 from GAL-linked human LXRalpha expressed in THP1 cells at 20 uM by SPA relative to GW-3965; format: cell-based; conditions: THP-1
# T1 sequence (whole entry): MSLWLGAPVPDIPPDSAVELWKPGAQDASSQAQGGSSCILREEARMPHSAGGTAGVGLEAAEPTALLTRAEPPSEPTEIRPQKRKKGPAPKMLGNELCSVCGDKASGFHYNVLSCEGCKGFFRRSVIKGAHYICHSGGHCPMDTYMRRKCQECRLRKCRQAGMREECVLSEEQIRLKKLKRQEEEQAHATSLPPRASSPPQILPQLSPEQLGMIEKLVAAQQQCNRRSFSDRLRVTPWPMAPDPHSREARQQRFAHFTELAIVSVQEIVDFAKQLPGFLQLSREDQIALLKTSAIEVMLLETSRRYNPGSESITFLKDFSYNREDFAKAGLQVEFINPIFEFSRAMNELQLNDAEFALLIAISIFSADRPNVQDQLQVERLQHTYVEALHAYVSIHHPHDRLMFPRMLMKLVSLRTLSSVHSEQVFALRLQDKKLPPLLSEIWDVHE
# Procedure, shortened: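 Scintillation proximity displacement with His-tagged hLXRα or hLXRβ LBD (200 ng/well) and 30 nM [3H]T0901317. Beads 0.2 mg/well in phosphate buffer with EDTA, NaCl, DTT, CHAPS, 10% glycerol. 12-point curves from 20 µM; shaken 3 h at room temperature. No-competitor wells = 100% binding; nonspecific binding without protein. Efficacy = maximal displacement relative to reference dual agonist.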
# [2] = molecular target: T1, Oxysterols receptor LXR-alpha (Homo sapiens); assay: Agonist activity at GAL-linked human LXRalpha expressed in THP1 cells assessed as stimulation of co-activator recruitment by FRET assay relative to GW-3965; format: functional
# Procedure, shortened: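 Cell-free TR-FRET coactivator recruitment: 20 nM His-tagged hLXRα or hLXRβ, 300 nM biotinylated SRC-1 peptide, Eu-anti-His antibody, APC-streptavidin. 12-point curves from 20 µM; 1 h at 37 °C. Duplicate. %E = maximal coactivator recruitment relative to reference dual agonist in same experiment.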
# [3] = system: HepG2; assay: Increase in FAS gene expression in HepG2 cells at 1 uM relative to GW-3965; format: functional, Homo sapiens
# [4] = molecular target: T1, Oxysterols receptor LXR-alpha (Homo sapiens); assay: Activity at human LXRalpha by Gal4 transactivation assay relative to GW-3965
# Procedure, shortened: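 GAL4 DBD fused to hLXRα or hLXRβ LBD in pcDNA3, co-transfected into HepG2 with luciferase reporter. Cells in DMEM with 10% lipoprotein-deficient FBS, 7.5 µM lovastatin, 100 µM mevalonic acid. Ligand added 24 h post-transfection as 11-point curves from 10 µM; luciferase read after 16 h. Run in quadruplicate. %E = max fold induction vs max fold induction of reference dual agonist in same experiment.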
# [5] = molecular target: Retinoid X receptor (Homo sapiens) (UniProt P28702+P48443+P19793); assay: Activity at RXR by cell based assay
# [6] = molecular target: T2, Nuclear receptor subfamily 1 group I member 2 (Homo sapiens, UniProt O75469); assay: Activity at PXR by cell based assay; format: functional
# T2 sequence (O75469 whole entry): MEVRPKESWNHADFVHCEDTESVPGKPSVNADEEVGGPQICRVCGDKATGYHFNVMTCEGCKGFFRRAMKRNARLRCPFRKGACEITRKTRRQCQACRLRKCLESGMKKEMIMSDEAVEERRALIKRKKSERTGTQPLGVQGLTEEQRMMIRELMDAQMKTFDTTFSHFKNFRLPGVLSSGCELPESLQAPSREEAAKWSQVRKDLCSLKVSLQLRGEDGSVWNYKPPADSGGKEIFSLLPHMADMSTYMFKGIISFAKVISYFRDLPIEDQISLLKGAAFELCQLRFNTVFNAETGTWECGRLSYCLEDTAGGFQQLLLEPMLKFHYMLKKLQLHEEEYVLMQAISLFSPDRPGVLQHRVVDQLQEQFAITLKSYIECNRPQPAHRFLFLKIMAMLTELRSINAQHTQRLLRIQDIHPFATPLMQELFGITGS
# [7] = molecular target: T3, Glucocorticoid receptor (Homo sapiens) (UniProt P04150); assay: Activity at GR by cell based assay; format: functional
# T3 sequence (whole entry): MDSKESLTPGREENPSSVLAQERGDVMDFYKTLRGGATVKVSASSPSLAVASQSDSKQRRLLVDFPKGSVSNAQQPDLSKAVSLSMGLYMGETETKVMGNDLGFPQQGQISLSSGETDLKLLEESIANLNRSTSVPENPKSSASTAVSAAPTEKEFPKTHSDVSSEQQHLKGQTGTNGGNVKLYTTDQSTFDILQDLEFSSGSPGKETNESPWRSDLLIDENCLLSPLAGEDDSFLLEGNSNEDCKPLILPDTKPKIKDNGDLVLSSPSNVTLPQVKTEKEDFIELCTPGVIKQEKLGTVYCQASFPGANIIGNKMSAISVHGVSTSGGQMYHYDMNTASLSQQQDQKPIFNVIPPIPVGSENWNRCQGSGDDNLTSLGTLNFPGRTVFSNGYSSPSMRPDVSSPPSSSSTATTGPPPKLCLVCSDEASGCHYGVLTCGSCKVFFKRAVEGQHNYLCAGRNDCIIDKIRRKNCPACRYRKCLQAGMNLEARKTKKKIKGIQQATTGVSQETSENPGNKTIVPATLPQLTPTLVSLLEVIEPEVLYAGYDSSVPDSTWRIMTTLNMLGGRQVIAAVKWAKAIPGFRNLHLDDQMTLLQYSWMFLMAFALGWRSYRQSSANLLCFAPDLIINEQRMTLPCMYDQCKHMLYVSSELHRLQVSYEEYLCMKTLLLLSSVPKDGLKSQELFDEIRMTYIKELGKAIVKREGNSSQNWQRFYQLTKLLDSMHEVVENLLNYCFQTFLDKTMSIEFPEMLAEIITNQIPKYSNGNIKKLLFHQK
# [8] = Cmax in C57BL/6 mouse at 5 mg/kg, iv; format: ADME, organism-based; design: dose 5 mg/kg, route intravenous; conditions: in vivo
# Procedure, shortened: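 Mouse PK study, IV and PO; compound formulated at 2.5 mg/mL in PEG300/Tween 80 (4:1). IV dose 5 mpk (AUC, Cmax, clearance, Vss); oral dose 20 mpk (AUC, Cmax, bioavailability, t1/2).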
# Chain of Retinoid X receptor (Homo sapiens) (P19793 whole entry, looked up): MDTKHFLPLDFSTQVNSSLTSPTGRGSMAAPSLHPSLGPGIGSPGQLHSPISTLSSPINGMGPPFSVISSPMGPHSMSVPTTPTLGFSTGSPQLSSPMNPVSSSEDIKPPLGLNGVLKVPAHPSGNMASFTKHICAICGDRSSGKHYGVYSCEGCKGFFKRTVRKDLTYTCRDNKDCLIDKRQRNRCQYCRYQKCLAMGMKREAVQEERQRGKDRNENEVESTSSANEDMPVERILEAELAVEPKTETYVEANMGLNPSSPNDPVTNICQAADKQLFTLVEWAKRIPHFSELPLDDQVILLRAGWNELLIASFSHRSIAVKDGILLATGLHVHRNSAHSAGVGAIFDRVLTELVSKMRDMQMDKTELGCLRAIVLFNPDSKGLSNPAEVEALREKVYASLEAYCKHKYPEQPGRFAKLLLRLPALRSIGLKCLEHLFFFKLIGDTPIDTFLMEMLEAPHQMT
# Chain of Retinoid X receptor (Homo sapiens) (P28702 whole entry, looked up): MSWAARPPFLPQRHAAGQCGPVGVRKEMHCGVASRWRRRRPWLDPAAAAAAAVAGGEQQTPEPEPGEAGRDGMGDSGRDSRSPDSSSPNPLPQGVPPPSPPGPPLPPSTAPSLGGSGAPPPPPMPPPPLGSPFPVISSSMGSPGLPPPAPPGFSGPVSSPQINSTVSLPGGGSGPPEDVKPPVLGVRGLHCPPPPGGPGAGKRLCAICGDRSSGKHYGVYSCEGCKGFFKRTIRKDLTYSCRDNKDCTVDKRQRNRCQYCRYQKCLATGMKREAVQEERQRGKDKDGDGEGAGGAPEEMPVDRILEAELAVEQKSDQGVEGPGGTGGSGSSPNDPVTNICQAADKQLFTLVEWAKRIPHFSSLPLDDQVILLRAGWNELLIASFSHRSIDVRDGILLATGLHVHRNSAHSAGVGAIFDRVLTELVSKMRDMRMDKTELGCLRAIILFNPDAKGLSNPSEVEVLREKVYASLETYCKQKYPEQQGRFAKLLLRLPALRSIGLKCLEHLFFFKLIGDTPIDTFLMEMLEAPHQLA
# Chain of Retinoid X receptor (Homo sapiens) (P48443 whole entry, looked up): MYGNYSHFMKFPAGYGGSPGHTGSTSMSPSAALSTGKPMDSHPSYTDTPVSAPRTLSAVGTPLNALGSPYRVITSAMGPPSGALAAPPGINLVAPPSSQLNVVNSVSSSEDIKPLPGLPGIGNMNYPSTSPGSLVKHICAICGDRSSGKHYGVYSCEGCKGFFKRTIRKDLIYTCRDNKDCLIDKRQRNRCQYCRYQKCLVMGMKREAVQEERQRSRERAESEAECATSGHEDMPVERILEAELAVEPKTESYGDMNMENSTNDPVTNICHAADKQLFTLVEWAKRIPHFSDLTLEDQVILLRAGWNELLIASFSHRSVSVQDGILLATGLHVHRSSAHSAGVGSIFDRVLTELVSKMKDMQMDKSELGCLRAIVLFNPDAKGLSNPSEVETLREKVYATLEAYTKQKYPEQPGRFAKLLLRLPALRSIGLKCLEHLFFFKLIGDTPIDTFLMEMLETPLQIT
smiles,measurement,setting,value
COc1cccc(C2SC(c3ccc(Cl)cc3)=NN2C(=O)c2c(F)cc(F)cc2F)c1OC (racemic),Efficacy,[1],52%
same,Efficacy,[2],42%
same,Activity,[3],10%
same,Efficacy,[4],19%
same,Activity,[5],inactive
same,Activity,[6],Not Active
same,Activity,[7],inactive
same,Cmax,[8],20.4 µM
